Data from ChEMBL document CHEMBL4513216, “Probing the Open Global Health Chemical Diversity Library for Multistage-Active Starting Points for Next-Generation Antimalarials” (ACS Infect Dis, 2020).

Test: Toxicity liver stage against HepG2, at 10uM
Format: cell-based
Set-up: test concentration 10 uM, cell line HepG2-A16-CD81EGFP
Conditions: human, HepG2-A16-CD81EGFP cells; read-out: INHIBITION
Method in brief: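 Uninfected HepG2-A16-CD81EGFP cells, 3 × 10^3 per well, 1536-well, plated on prespotted compound at 10 μM final, parasite-free screening media added to match infected plates; puromycin 10 μM positive, DMSO 0.5% negative; run in parallel with 48 h PbLuc assay at 37 °C, 5% CO2; viability by CellTiter-Glo luminescence, normalized to controls.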

SMILES | cytotoxicity at 10 µM
COC(=O)COn1c(SCC(=O)OC)nc2ccccc2c1=O | -8.38%
Cc1ncc(CN(C)C(=O)Nc2cccc(N3CCOC3=O)c2)s1 | 5.31%
O=c1cc(CNCc2ccc3c(c2)OCO3)nc2ccc(Br)cn12 | -2.62%
CC(C)CS(=O)(=O)Nc1ccc([C@H]2OCC(=O)N[C@@H]2CO)cc1 | 2.79%
CC[C@H]1CN2CC[C@H]1C[C@@H]2CNC(=O)Nc1cccc(C#N)c1 | -0.201%
CCOCCCNC(=O)C1(C)CCC(=O)N1c1cc(OC)ccc1OC (stereo not drawn) | 0.957%
Cc1ccc2snc(C(=O)N3CCN(C(=O)NCCC(C)C)CC3)c2c1 | -0.964%
CC(O)CN1CCC(=O)N(Cc2ccccc2)Cc2ccccc21 (stereo not drawn) | -3.37%
COCC(O)CN1CCC(=O)N(CC=C(C)C)Cc2ccccc21 (stereo not drawn) | 1.87%
O=c1c(NCCNCCO)c(N2CCN(Cc3ccccc3)CC2)c1=O | -5.9%
O=C(Cn1cnc2sccc2c1=O)NCCCc1nnc2ccccn12 | 5.84%
COc1ccc(CCC(=O)NCc2cc(C)on2)cc1 | -56.4%
COC(=O)CN1N=C(C(=O)N2CCCC2)S(=O)(=O)c2ccccc21 | -8.25%
COc1cc(OC)cc(C(=O)NCC(c2cccn2C)N2CCCC2)c1 (stereo not drawn) | 11.2%
COc1cccc(NC(=O)NCC(C)(O)CCSC)c1OC (stereo not drawn) | 0.253%
CCc1cc(=O)n(CCNC(=O)Nc2ccc(OC(F)(F)F)cc2)cn1 | -0.898%
CC(C)(C)c1cc(=O)n2c(n1)SCC(C(=O)NCc1cccs1)C2 (stereo not drawn) | 12.9%
COCCN(Cc1ccoc1)C(=O)c1ccccc1OC | 6.28%
O=C(c1ccccn1)N1CCN(c2cnnc(N3CCCC3)c2)CC1 | 4.74%
FC1(F)CCNCC12CCN(c1ccccn1)C2 (stereo not drawn) | -0.31%
Cc1nccc([C@@H]2C[C@H]3CN(S(=O)(=O)c4ccccc4)C[C@H]3O2)n1 | 1.32%
CC(C)CO[C@@H]1CC[C@H]2[C@H]1OCCN2S(=O)(=O)C1CC1 | 4.04%

SMILES | cytotoxicity at 10 µM
CC(=O)c1cn(CCC(=O)NCCC(=O)O)c2ccccc12 | 7.13%
CC(C)CC1SCC(=O)Nc2c1cnn2-c1ccc(F)cc1 (stereo not drawn) | 6.82%
CCOC(=O)c1sc(NC(=O)CN(C)S(C)(=O)=O)c(C#N)c1C | 16.6%
COCCO[C@H]1CCN(C(=O)c2cc(C)on2)[C@H]1Cc1ccccc1 | 8.22%
COc1ccc(CCNC(=O)Cn2ncc3c2c(C)nn3C)cc1 | 8.93%
Cc1ccc(NC(=O)CN2CCOCC2)c(F)c1 | 5.76%
CN1CCCC1CCNC(=O)c1ccccc1-n1cc(CN)cn1 (stereo not drawn) | 3.44%
COc1nc2cc(C)ccc2cc1CN(C)Cc1n[nH]c2c1CCCC2 | 4.03%
CCN1CCCC(O)(c2nc(C)c(CCOc3ccccc3Cl)s2)CC1 (stereo not drawn) | -26.2%
O=C(Cn1cc(Cl)cn1)N1CCCC(c2ccn[nH]2)C1 (stereo not drawn) | -22.5%
O=C(O)c1cccc(CN2CCC(c3ccnc4ccnn34)CC2)c1 | -16.2%
CNc1cc(C2CCCN(S(=O)(=O)c3cn[nH]c3)C2)ccn1 (stereo not drawn) | -24%
CC(C)n1ccnc1CN1CCCC1c1cccc(-n2ccnc2)n1 (stereo not drawn) | -25.1%
CC(=O)N1CCC(Cc2cncc(-c3c(C)n[nH]c3C)n2)C1 (stereo not drawn) | -19.4%
COc1ccc(C2Nc3cc(Cl)ccc3C3=NCCN32)cc1O (stereo not drawn) | -31.1%
O=C(Cc1ccsc1)N1CCCC(c2cc(C(F)F)n3ncnc3n2)C1 (stereo not drawn) | -20.7%
COCCN(Cc1ccco1)c1ncc(C#N)cc1Cl | -2.66%
O=C(c1sccc1-n1cnnn1)N1CCC2(CCCCC2)CC1 | 9.09%
CC(CC(=O)c1ccccc1)NC(=O)c1ccon1 (stereo not drawn) | -10.7%
Fc1cccnc1N1CCC(NCc2cccc3cn[nH]c23)C1 (stereo not drawn) | 13.6%
COc1ccc(C(=O)CCC(=O)NCc2ncc(C)s2)cc1F | -11.8%
Cc1csc(CNc2cccc(OCCN3CCCC3)c2)n1 | -4.49%

SMILES | cytotoxicity at 10 µM
Cn1cnc2cc(C(=O)NS(=O)(=O)c3ccc(F)cc3)ccc21 | -8.95%
CS(=O)(=O)CCSCc1cc(F)cc2cccnc12 | -1.46%
CCC(NC(=O)CNCC(F)(F)F)c1cc(F)ccc1F (stereo not drawn) | -4.56%
Cc1cc(C)n(C2CN(CCc3ccccn3)C2)n1 | 3.65%
OCCN1CCN(CCOCC(F)(F)F)CC1 | -4.47%
O=C(c1ccc(O)c(Cl)c1)N(Cc1ccncc1)C1CC1 | -8.99%
O=C(NCCCc1ccc(O)cc1)C1(O)Cc2ccccc2C1 | 1.6%
O=C(NC1CCS(=O)(=O)C1)c1sccc1-c1ccc(F)cc1 (stereo not drawn) | 8.14%
COc1cccc(CNC(=O)C(c2cccc(F)c2)N2CCOCC2)c1 (stereo not drawn) | -6.24%
Cc1ccc(CN(C)C(=O)CN2CC(n3cccn3)C2)o1 | -0.0582%
CCOCC1CN(S(=O)(=O)C2CC2)Cc2nn(C)cc21 (stereo not drawn) | -112%
CCS(=O)(=O)N1CC[C@H](OC)[C@@H]1Cc1ccncc1 | 5.43%
Cc1noc(C)c1CN1CC[C@H]2C[C@@H](c3nccs3)O[C@@H]2C1 | -5.33%
CCCc1cc(C(=O)N2Cc3cnc(C(C)(C)C)nc3C2)ccn1 | -0.807%
CC(C)[C@H](Nc1nc(C2CCCC2)nc2c1cnn2C)C(N)=O | -51.5%
CN1CCC(CNC(=O)CCSc2ccc3c(c2)OCCO3)C1 (stereo not drawn) | -3.13%
Cc1n[nH]c(C)c1-c1cc(-c2cc[nH]c2)nc(N)c1C#N | 2.41%
CN(Cc1ccccc1)c1cnn(CC2COCCO2)c(=O)c1 (stereo not drawn) | -12.4%
Cc1ccccc1OCC(=O)N1CCOC2(CNCCOC2)C1 (stereo not drawn) | -2.96%
CCC(C)N1CCC(Oc2ccc(C(=O)NCCN(C)C)cc2Cl)CC1 (stereo not drawn) | -2.09%
CC(C)Cc1cc(CNc2nc(-c3cccnc3)nc3c2CNC3)no1 | 1.95%
Cn1ccnc1CN1C[C@@H](CN2CCCCCC2)[C@@H](CO)C1 | -2.63%

SMILES | cytotoxicity at 10 µM
CCC[C@H]1CN(Cc2cncn2C)C[C@@H]1NC(=O)C1(COC)CCC1 | -8.26%
CC(C)NS(=O)(=O)c1cc(C(=O)O)cc(-n2cc3c(n2)CCC3)c1 | 3.19%
O=C(O)[C@@H]1CN(Cc2c[nH]c(CC3CCCC3)n2)C[C@H]1c1ccccn1 | 3.86%
Cc1cccc(C(=O)N2CC(=O)N(c3ccccc3Cl)CC2C)n1 (stereo not drawn) | -7.25%
CC(C)=CCN1C[C@@H](C(=O)O)C[C@H](C(=O)Nc2ccc(C)nc2)C1 | 5.67%
Cc1cccnc1CN1CCN(C(=O)c2cnn(C(C)C)c2)CC1 | 0.616%
CC(=O)Nn1c(C)cc(CN2CCC(c3ccncc3)CC2)c1C | 4.61%
CCn1ncnc1CN1CCC(CNC(=O)c2cccc(C)c2)C1 (stereo not drawn) | -2.59%
COc1ccc(Cn2cc(C(=O)N(C)CCN(C)C)nn2)cc1 | 7.13%
O=C(O)COc1ccc(CN2CCCC(CCc3ccccc3)C2)cc1 (stereo not drawn) | 12.1%
COCCCN1C(=O)CC[C@H]2CN(c3cnc4ccccc4n3)CC[C@H]21 | 5.77%
CN(C)C[C@@H]1CN(C(=O)CCC2CCCC2)C[C@@H]1CO | -2.94%
OCCNc1cc(N2CCC(n3cc(C4CCCC4)nn3)CC2)ncn1 | -9.72%
CCc1cc(CN(Cc2cccnc2)C2CN3CCC2CC3)on1 (stereo not drawn) | 2.09%
O=C(Nc1ccccc1)c1cc2n(n1)CCCN(C(=O)c1ccc[nH]1)C2 | 3.99%
CCn1ncc(C(=O)N2CCN(CC3CCCO3)CC2)c1C (stereo not drawn) | -11.6%
Cc1cc(CN(C)C(=O)C2CC(=O)N(Cc3cccnc3)C2)on1 (stereo not drawn) | 2.95%
COCCNc1nc2c(c(NCCc3cccs3)n1)CCNCC2 | 3.96%
CCC(C(=O)NCc1ccncc1)N(c1ccccc1)S(C)(=O)=O (stereo not drawn) | -1.17%
Cc1oc(-c2ccsc2)nc1CN1CC[C@@H]2CCCC[C@H]2C1 | 7.16%
NC(=O)c1csc(N2CCCC(c3n[nH]c(=O)n3-c3ccccc3)C2)n1 (stereo not drawn) | 8.84%
Cc1nonc1CN(C)CC1(O)CCCN(CCC2CCCCC2)C1=O (stereo not drawn) | 49.4%

SMILES | cytotoxicity at 10 µM
COCCN1CCN(Cc2ccc(F)c(C)c2)[C@H]2CS(=O)(=O)C[C@H]21 | -25.5%
Cc1cccnc1CNCC1(O)CCCN(Cc2ccc(F)cc2)C1=O (stereo not drawn) | -12.3%
CCc1ccc(C(=O)O)cc1S(=O)(=O)Nc1ccc2c(c1)OCCO2 | -4.07%
Cc1ccc(NC2CCN(C(=O)Cc3c(C)noc3C)CC2)nn1 | -8.13%
Cc1nc(C)n(CC2CCCCN2Cc2nc(-c3ccoc3)no2)n1 (stereo not drawn) | 1.98%
Cc1nn(-c2ccccc2)nc1C(=O)N1CCCC1c1cnn(C)c1 (stereo not drawn) | -0.857%
O=C(c1cccc2c1OCO2)N1CCCC(n2cccn2)C1 (stereo not drawn) | -8.72%
Cc1csc(C(Cc2ccsc2)NC(=O)CN(C)Cc2ccccn2)n1 (stereo not drawn) | 0.258%
Cn1nc(C2CCN(C(=O)Cc3ccsc3)CC2)c2cccnc21 | -4.9%
CN(C)CCN1CCCC12CCCN(C(=O)c1cccnc1)C2 (stereo not drawn) | -0.95%
Cc1ccc2c(n1)N(Cc1csc(C)n1)CCN(C1CCOC1)C2 (stereo not drawn) | 9.28%
O=C(NC1CC1)C1=CC2(CCN(CCO)CC2)c2ccccc21 | 1.41%
CC(C)NC(=O)[C@H]1C[C@@H]2[C@@H](C1)OCCN2Cc1cccnc1 | 2.39%
CS(=O)(=O)N1CCCC12CCN(Cc1nccs1)CC2 | 8.1%
c1cnc(N2CCC3(CCN(CC4CCCC4)CC3)C2)nc1 | 0.845%
COc1cccc(CN2C[C@@H]3COC[C@]3(COCc3ccncc3)C2)c1 | 3.52%
CC(C)NC(=O)N1CC[C@@H](N(C)C)[C@@H]1Cc1ccncc1 | 5.53%
Cc1ccc(CN2CCC(O)(Cn3ccc4ncccc43)CC2)o1 | -31.2%
CCc1cnc(N2C[C@@H]3C[C@H](C(=O)N4CCOCC4)[C@H](C2)O3)nc1 | -104%
c1ccc(COC2C[C@@H]3CN(Cc4cncnc4)C[C@@H]3C2)cc1 (stereo partly drawn) | -40%
